Test [1] concerns the target Melanocyte-stimulating hormone receptor (Mus musculus, UniProt Q01727). Description: Agonist activity at mouse MC1R expressed in HEK293 cells incubated for 2 hrs by AlphaScreen cAMP assay. It counts as functional, cell-based. The essentials: (§1)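 HEK293 cells stably expressing mouse MC1R, about 90% confluent, were detached with Versene and suspended at 10,000 cells/μL in stimulation buffer (HBSS, 0.5 mM IBMX, 5 mM HEPES, 0.1% BSA, pH 7.4) with anti-cAMP acceptor beads. Compound was added for 2 h at room temperature in the dark, then donor beads/biotinylated cAMP in lysis buffer for 2 h, followed by AlphaScreen read. Doses went up to 100 μM in duplicate wells, ≥3 experiments. EC50 came from nonlinear regression, with efficacy as a percent of NDP-MSH.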
A general note: Alpha assays give light when donor and acceptor beads are brought close together.

For test [2], the target named is Melanocyte-stimulating hormone receptor (Mus musculus) (UniProt Q01727). The experiment in a line: Agonist activity at mouse MC1R expressed in HEK293 cells at 100 uM incubated for 2 hrs by AlphaScreen cAMP assay relative to NDP-MSH. It is filed as functional, cell-based. The essentials: as §1
Melanocyte-stimulating hormone receptor (Mus musculus), sequence (Q01727 whole entry, looked up): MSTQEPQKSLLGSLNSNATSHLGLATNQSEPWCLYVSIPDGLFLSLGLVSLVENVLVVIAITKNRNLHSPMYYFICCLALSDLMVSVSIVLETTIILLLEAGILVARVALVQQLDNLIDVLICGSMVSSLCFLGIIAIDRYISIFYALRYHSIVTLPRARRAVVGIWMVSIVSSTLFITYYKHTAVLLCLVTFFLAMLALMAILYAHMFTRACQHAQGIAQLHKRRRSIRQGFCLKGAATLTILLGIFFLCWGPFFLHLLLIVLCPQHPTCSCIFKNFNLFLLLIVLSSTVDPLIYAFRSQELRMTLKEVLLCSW
Test [3] has as its target Melanocortin receptor 5 (Mus musculus, UniProt P41149). Description: Inverse agonist activity at mouse MC5R expressed in HEK293 cells incubated for 2 hrs by AlphaScreen cAMP assay. It is filed as functional, cell-based. The essentials:
(§2)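 In the mouse MC5R HEK293 stable line, cells in IBMX-containing stimulation buffer with anti-cAMP acceptor beads were exposed to compound at up to 100 μM for 2 h at room temperature in the dark. Donor beads/biotinylated cAMP were then added for 2 h before AlphaScreen reading. Signal was normalized to basal response to give a percent difference from basal. Duplicate wells, ≥3 independent experiments.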

Test [4] has as its target Melanocortin receptor 5 (Mus musculus) (UniProt P41149). The experiment in a line: Inverse agonist activity at mouse MC5R expressed in HEK293 cells at 100 uM incubated for 2 hrs by AlphaScreen cAMP assay. It is filed as functional, cell-based. Put shortly:
as §2

Test [5] has as its target Melanocortin receptor 3 (Mus musculus) (UniProt P33033). The experiment in a line: Agonist activity at mouse MC3R expressed in HEK293 cells at 100 uM incubated for 2 hrs by AlphaScreen cAMP assay relative to untreated control. It counts as functional, cell-based.
The target of test [6] is Melanocortin receptor 4 (Mus musculus) (UniProt P56450). Description: Agonist activity at mouse MC4R expressed in HEK293 cells at 100 uM incubated for 2 hrs by AlphaScreen cAMP assay relative to untreated control. It is filed as functional, cell-based.
Melanocortin receptor 4 (Mus musculus), sequence (P56450 whole entry): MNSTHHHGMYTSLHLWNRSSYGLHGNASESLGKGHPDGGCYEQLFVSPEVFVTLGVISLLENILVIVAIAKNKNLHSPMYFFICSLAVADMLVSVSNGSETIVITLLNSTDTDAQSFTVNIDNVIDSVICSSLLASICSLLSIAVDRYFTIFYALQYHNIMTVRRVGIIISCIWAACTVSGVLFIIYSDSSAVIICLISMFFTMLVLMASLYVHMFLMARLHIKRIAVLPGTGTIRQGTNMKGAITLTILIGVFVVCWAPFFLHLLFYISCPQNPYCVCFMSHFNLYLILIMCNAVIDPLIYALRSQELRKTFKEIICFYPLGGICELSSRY
Test [7] deals with Melanocortin receptor 3 (Mus musculus, UniProt P33033). Description: Antagonist activity at mouse MC3R expressed in HEK293 cells assessed as reduction in NDP-MSH-induced response incubated for 2 hrs by AlphaScreen cAMP assay based Schild analysis. It counts as functional, cell-based. As to conditions: read-out: pA2 (converted).
Melanocortin receptor 3, sequence (P33033 whole entry): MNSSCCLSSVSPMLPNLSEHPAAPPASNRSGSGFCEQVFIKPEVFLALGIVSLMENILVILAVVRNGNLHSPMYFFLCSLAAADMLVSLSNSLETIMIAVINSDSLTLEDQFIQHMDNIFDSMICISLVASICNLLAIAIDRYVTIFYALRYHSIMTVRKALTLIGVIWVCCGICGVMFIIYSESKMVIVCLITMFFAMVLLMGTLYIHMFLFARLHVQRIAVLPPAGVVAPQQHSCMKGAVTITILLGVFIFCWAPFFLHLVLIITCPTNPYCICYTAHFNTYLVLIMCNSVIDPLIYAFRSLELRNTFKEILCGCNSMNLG
Test [8] deals with Melanocortin receptor 4 (Mus musculus, UniProt P56450). Description: Antagonist activity at mouse MC4R expressed in HEK293 cells assessed as reduction in NDP-MSH-induced response incubated for 2 hrs by AlphaScreen cAMP assay based Schild analysis. As to conditions: read-out: pA2 (converted). It counts as functional, cell-based.
Melanocortin receptor 4, sequence (P56450 whole entry): as the sequence (P56450 whole entry) above
The species entered for test [9] is Mus musculus. Description: Selectivity index, ratio of pA2 for antagonist activity at mouse MC3R expressed in HEK293 cells to pA2 for antagonist activity at mouse MC4R expressed in HEK293 cells. It is filed as cell-based.
Test [10] has as its target Melanocortin receptor 4 (Mus musculus) (UniProt P56450). The experiment in a line: Potency index, ratio of pA2 for test compound to pA2 for AGRP for antagonist activity at mouse MC4R expressed in HEK293 cells assessed as reduction in NDP-MSH-induced response incubated for 2 hrs by AlphaScreen cAMP assay based Schild analysis. It is filed as functional, cell-based.
Test [11] concerns the target Melanocyte-stimulating hormone receptor (Mus musculus) (UniProt Q01727). Description: Agonist activity at mouse MC1R expressed in HEK293 cells incubated for 2 hrs by AlphaScreen cAMP assay relative to NDP-MSH. It counts as functional, cell-based. The essentials: as §1

Square brackets hold non-standard residues; d marks the D form. Peptide text beside a SMILES is read from it. hPhe = N[C@@H](CCc1ccccc1)C(=O)O; Nle = CCCC[C@H](N)C(=O)O; Dap = NC[C@H](N)C(=O)O

Melanocortin receptor 5 (Mus musculus), sequence (P41149 whole entry): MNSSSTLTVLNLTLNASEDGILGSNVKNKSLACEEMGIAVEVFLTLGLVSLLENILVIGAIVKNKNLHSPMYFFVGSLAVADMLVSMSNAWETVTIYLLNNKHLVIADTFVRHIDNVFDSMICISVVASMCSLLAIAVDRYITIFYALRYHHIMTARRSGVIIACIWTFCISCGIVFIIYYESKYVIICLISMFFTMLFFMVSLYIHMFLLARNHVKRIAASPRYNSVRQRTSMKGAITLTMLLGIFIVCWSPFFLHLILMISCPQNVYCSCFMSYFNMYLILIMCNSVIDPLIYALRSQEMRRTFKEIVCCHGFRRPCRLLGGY
Melanocortin receptor 5, sequence (P41149 whole entry): as above
Melanocyte-stimulating hormone receptor, sequence (Q01727 whole entry): as the sequence (Q01727 whole entry, looked up) above
Melanocortin receptor 3 (Mus musculus), sequence (P33033 whole entry): as the sequence (P33033 whole entry) above

Broadly, the EC50 is the concentration giving half of the maximal effect. Read a low EC50 as an effect from little substance. For the compound `CCCC[C@@H]1NC(=O)[C@H](CO)NC(=O)[C@H](CC(N)=O)NC(=O)[C@H](CCc2ccccc2)NC(=O)[C@H](Cc2ccccc2)NC(=O)[C@H](CCCNC(=N)N)NC(=O)[C@@H]2CCCN2C(=O)[C@H]2CCCN2C1=O` (cyclo(RF[hPhe]NS[Nle][dP]P)), the EC50 in test [1] and in test [3] was above 100000 nM in each case. Moreover, the Activity in test [2], in test [4], in [5] and in test [6] was below 20% in each case. Also, the Kb in [7] was 501 nM; in test [8] it was 0.631 nM. The results for the Ratio in [9] and in test [10] were 790 and 3 to 6, respectively.
In the case of `N=C(N)NCCC[C@@H]1NC(=O)[C@@H]2CCCN2C(=O)[C@H]2CCCN2C(=O)[C@H](Cc2ccccc2)NC(=O)[C@H](CO)NC(=O)[C@H](CN)NC(=O)[C@H](Cc2ccccc2)NC(=O)[C@H](Cc2ccccc2)NC1=O`, the EC50 in test [1] is 600 nM; in test [3], above 100000 nM. Besides, the Activity in test [11] is 85%; in test [4] it was below 20%; in test [5], below 20%; in test [6], below 20%. For the same compound, the Kb is 158 nM in [7] and 0.794 nM in test [8]. In [9], the Ratio came out at 170.
Consider `CCCC[C@@H]1NC(=O)[C@H](CO)NC(=O)[C@H](CN)NC(=O)[C@H](CCc2ccccc2)NC(=O)[C@H](Cc2ccccc2)NC(=O)[C@H](CCCNC(=N)N)NC(=O)[C@@H]2CCCN2C(=O)[C@H]2CCCN2C1=O` (cyclo(RF[hPhe][Dap]S[Nle][dP]P)), for which the concentration giving a half-maximal response (EC50) in [1] and in test [3] was above 100000 nM throughout. Also, the Activity in test [2], in test [4], in test [5] and in [6] was below 20% in each case. The Kb in [7] was 200 nM; in [8], 0.316 nM. The Ratio in test [9] was 630; in [10], 3 to 6.
Regarding `C[C@@H]1NC(=O)[C@H](CN)NC(=O)[C@H](CCc2ccccc2)NC(=O)[C@H](Cc2ccccc2)NC(=O)[C@H](CCCNC(=N)N)NC(=O)[C@@H]2CCCN2C(=O)[C@H]2CCCN2C(=O)[C@H](Cc2ccccc2)NC1=O`, the results for the EC50 in test [1] and in [3] were 560 nM and above 100000 nM, respectively. In addition, the Activity in [11] is 70%; in test [4] it was below 20%; in test [5] it was below 20%; in test [6], below 20%. The Kb in test [7] was 79.4 nM; in test [8] it was 0.794 nM. Further, the Ratio in [9] worked out at 100.
